Results taken from ChEMBL document CHEMBL4130550, “Antiproliferative Dimeric Aporphinoid Alkaloids from the Roots of Thalictrum cultratum” (J Nat Prod, 2017).

Key:
HL-60 [1] = assay: Induction of apoptosis in human HL60 cells assessed as early apoptotic cells at 1.5 uM after 48 hrs by Annexin-V-FITC/propidium iodide staining based flow cytometric method (reference value: 2.8%); assay type: functional
HL-60 [2] = assay: Induction of apoptosis in human HL60 cells assessed as live cells at 1.5 uM after 24 hrs by Annexin-V-APC/7-AAD staining based flow cytometric method (reference value: 95.31%); assay type: functional
In short: (§1)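 HL-60 are seeded overnight in six-well plates, then treated in triplicate with 0.06, 0.3 or 1.5 μM, or untreated, for 24 h. Cells are washed in PBS and taken up in annexin V binding buffer. Annexin V-APC is added for 15 min in the dark at 25 °C, and 7-AAD just before flow cytometry. Early apoptosis is annexin V-APC only; late apoptosis is annexin V-APC/7-AAD.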

HL-60 [3] = assay: Induction of apoptosis in human HL60 cells assessed as early apoptotic cells at 1.5 uM after 72 hrs by Annexin-V-FITC/propidium iodide staining based flow cytometric method (reference value: 2.8%); assay type: functional
HL-60 [4] = assay: Induction of mitochondrial membrane potential loss in human HL60 cells after 24 hrs by JC1 staining based flow cytometric method; assay type: functional, cell-based
HL-60 [5] = assay: Induction of apoptosis in human HL60 cells assessed as early apoptotic cells at 1.5 uM after 24 hrs by Annexin-V-APC/7-AAD staining based flow cytometric method (reference value: 2.26%); assay type: functional; in short: as §1
HL-60 [6] = assay: Induction of apoptosis in human HL60 cells assessed as late apoptotic cells at 1.5 uM after 24 hrs by Annexin-V-APC/7-AAD staining based flow cytometric method (reference value: 1.99%); assay type: functional; in short: as §1
HL-60 [7] = assay: Induction of apoptosis in human HL60 cells assessed as necrotic cells at 1.5 uM after 24 hrs by Annexin-V-FITC/propidium iodide staining based flow cytometric method (reference value: 0.47%); assay type: functional
HL-60 [8] = assay: Cell cycle arrest in human HL60 cells assessed as accumulation at S phase at 0.06 uM after 24 hrs by propidium iodide staining based flow cytometric method (reference value: 25.75%); assay type: functional
HL-60 [9] = assay: Induction of apoptosis in human HL60 cells assessed as late apoptotic cells at 0.3 uM after 24 hrs by Annexin-V-APC/7-AAD staining based flow cytometric method (reference value: 1.99%); assay type: functional; in short: as §1
HL-60 [10] = assay: Cell cycle arrest in human HL60 cells assessed as accumulation at G2 phase at 0.06 uM after 24 hrs by propidium iodide staining based flow cytometric method (reference value: 30.93%); assay type: functional
HL-60 [11] = assay: Induction of apoptosis in human HL60 cells assessed as live cells at 1.5 uM after 48 hrs by Annexin-V-FITC/propidium iodide staining based flow cytometric method (reference value: 94.19%); assay type: functional
HL-60 [12] = assay: Induction of apoptosis in human HL60 cells assessed as necrotic cells at 1.5 uM after 72 hrs by Annexin-V-FITC/propidium iodide staining based flow cytometric method (reference value: 0.47%); assay type: functional
HL-60 [13] = assay: Induction of mitochondrial membrane potential loss in human HL60 cells assessed as intact mitochondrial membrane potential at 0.3 uM after 24 hrs by JC1 staining based flow cytometric method (reference value: 99.42%); assay type: functional
HL-60 [14] = assay: Induction of apoptosis in human HL60 cells assessed as early apoptotic cells at 0.06 uM after 24 hrs by Annexin-V-APC/7-AAD staining based flow cytometric method (reference value: 2.26%); assay type: functional; in short: as §1
HL-60 [15] = assay: Induction of mitochondrial membrane potential loss in human HL60 cells assessed as collapse of the mitochondrial membrane potential at 1.5 uM after 24 hrs by JC1 staining based flow cytometric method (reference value: 0.58%); assay type: functional
HL-60 [16] = assay: Induction of apoptosis in human HL60 cells assessed as live cells at 0.06 uM after 24 hrs by Annexin-V-APC/7-AAD staining based flow cytometric method (reference value: 95.31%); assay type: functional; in short: as §1
HL-60 [17] = assay: Induction of apoptosis in human HL60 cells assessed as late apoptotic cells at 1.5 uM after 72 hrs by Annexin-V-FITC/propidium iodide staining based flow cytometric method (reference value: 2.53%); assay type: functional

## COc1cc2c(c(Oc3ccc(C[C@H]4c5cc(OC)c6c(c5CCN4C)OCO6)cc3)c1OC)C[C@H]1c3c(c(OC)c(OC)c(OC)c3-2)CCN1C
HL-60 [1]
  Activity: 28.78%
HL-60 [2]
  Activity: 35.77%
HL-60 [3]
  Activity: 31.46%
HL-60 [4]
  Activity: Dose-dependent effect
HL-60 [5]
  Activity: 9%
HL-60 [6]
  Activity: 47.95%
HL-60 [7]
  Activity: 0.14%
HL-60 [8]
  Activity: 31.66%
HL-60 [9]
  Activity: 6.3%
HL-60 [10]
  Activity: 24.33%
HL-60 [11]
  Activity: 52.96%
HL-60 [12]
  Activity: 0.79%
HL-60 [13]
  Activity: 66.5%
HL-60 [14]
  Activity: 8.57%
HL-60 [15]
  Activity: 59.1%
HL-60 [16]
  Activity: 79.49%
HL-60 [17]
  Activity: 31.66%
